From PubChem
This is a sample that favours compounds with a hit; in the whole collection about 3.5% have one here.
FN deposition inh: fibronectin deposition inhibition. AH1F fibroblasts, Alexa488-fibronectin deposition fluorescence, overnight. inhibition, % at 12.6 µM. hit rate 0.086% among 350,000;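 active = mean inhibition across replicates of 30% or more, regardless of how many single replicates reach that level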;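 note: positive control wells lacked labelled fibronectin entirely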
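Measured by – fluorescence 485/525 nm · System – AH1F fibroblast monolayer, labelled fibronectin deposition · Amount – 10000 cells per well · Buffer or medium – serum-reduced DMEM (2% serum) · Doses – single dose, pinned · Also added – fluorescent fibronectin at 24 nM final · Schedule – 1 h cell attachment, overnight exposure to compound and label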
DENV2 CPE rescue: DENV2-induced cell death inhibition; DENV2-infected cells, cytopathic effect rescue, plate reader; CPE inhibition, % at 9.99 µM; hit rate 1.7% among 350,000; AID 651640; in the data active = CPE inhibition above about 20%, passing the limit was not always enough; tested in BHK-21 cells;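 note: 0% = median of neutral control wells and 100% = median of positive control wells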
Ecoli rRNA inh: inhibitors of bacterial rRNA selective over humanized ribosomes | E. coli WT GFP vs humanized-ribosome RFP mutants, fluorescence, 24 h; hits give low values; DMSO median 0, no signal -100 | GFP signal change (wild-type ribosome), % (concentration not given with the values) | hit rate 1.6% among 350,000 | AID 720706;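 active = significant combined selectivity score with lowered wild-type GFP, culture density cut under 30%, mutant RFP and density less affected; inactive = any of these conditions unmet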
PGC1a acetyl inh: PGC1a acetylation modulation, inhibitor mode; U2OS PGC1a acetylation, AlphaScreen anti-acetyl-lysine; with virally co-expressed GCN5 acetyltransferase; inhibition, % at 15.6 µM; hit rate 0.17% among 350,000;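 active = every replicate shows inhibition of at least 40%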;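 note: 0% = neutral control wells and 100% = positive control wells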
PglD inh: blocks C. jejuni PglD acetyltransferase activity; AID 602405; inhibition, % at 12.5 µM; purified PglD enzyme, DTNB colorimetric CoA detection; hit rate 0.098% among 360,000; in the data active = inhibition above about 16%, passing the limit was not always enough
HIV Env fusion: HIV envelope-mediated fusion inhibition | HeLa-JRFL Env/CEM21 cell fusion, luciferase | inhibition, % at 12.3 µM | hit rate 1.1% among 360,000;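 active = mean replicate inhibition score of at least 50 and every replicate individually at or above 50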;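 note: 0% = plate neutral controls and 100% = maraviroc near 300 nM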
An asterisk follows results filed as active; . = no result shown; ! = not active in a repeat; [ ] = remark or other dose.

SMILES	FN deposition inh	DENV2 CPE rescue	Ecoli rRNA inh	PGC1a acetyl inh	PglD inh	HIV Env fusion
C[C@H]1CN([C@@H](C)CO)C(=O)Cc2cc(NS(=O)(=O)c3ccc(F)cc3)ccc2O[C@@H]1CN(C)C(=O)Nc1ccccc1	.	62*	2	-5	-4	-5[16.7 µM]
COc1cc2c(cc1NC(=O)/C=C/c1ccc([N+](=O)[O-])cc1)oc1ccccc12	3	39*	2	-2	-4	.
CCNC(=S)N(CCc1c(C)[nH]c2ccc(F)cc12)Cc1cccnc1	14	6	-27*	19	-1	22
Cc1ccc(C)c(CS(=O)(=O)c2cn(CC(=O)N3CCC(C)CC3)c3ccccc23)c1	2	.	.	-3	-3	120*
O=C(C[C@@H]1CC[C@@H](NC(=O)NC2CCCCC2)[C@@H](CO)O1)NCc1ccc(F)cc1	17	39*	0	11	1	-18[16.7 µM]
CCCc1c(C(=O)NNc2ccccc2OC)cnn1-c1ccccc1	0	13	-23*	.	.	-12
O=C([C@@H]1[C@@H](CO)[C@@H]2Cn3c(ccc(C4=CCCCC4)c3=O)[C@H]1N2)N1CCCCC1	.	35*	0	.	-2	.
COc1cc(/C=N/Nc2cccc3cccnc23)cc(OC)c1O	-2	.	-26*	.	.	-75
COc1ccc2c(c1)CCc1c(C(=O)NCCc3ccc(OC)c(OC)c3)noc1-2	.	.	.	-13	7	59*
CCNC(=O)N(CC)C[C@H]1N[C@@](C)(C(=O)OC)[C@H]2C(=O)N(Cc3ccccc3)C(=O)[C@@H]12	8	-2	10	-4	-2	-59
C/C(N)=C(/C#N)C(=O)CSc1nnc(Cc2ccccc2F)n1N	1	54*	8	6	2	-6
COc1ccccc1/C=C/C(=O)NC(=S)N(C)C1CCCCC1	.	-3	-24*	-4	-4	.
O=C(Nc1ccc(Oc2ccc(Cl)cc2)c(Cl)c1)c1cc(I)cc(I)c1O	-5	43*	.	9	-4	14
CCOc1ccc(S(=O)(=O)Nc2ccc(S(=O)(=O)N3CCCCC3)cc2)cc1	.	.	-4	.	-5	-47
C[C@H](CO)N1C[C@H](C)[C@H](CN(C)Cc2ccc(C(F)(F)F)cc2)Oc2ccc(NC(=O)Nc3cccc4ccccc34)cc2CC1=O	.	42*	9	-6	3	8[16.7 µM]
O=C(O)c1ccc(Nc2nc(-c3ccc([N+](=O)[O-])cc3)nc3ccccc23)cc1	3	-1	-21*	-2	-5	-1
Cc1ccc(S(=O)(=O)N2C[C@@H]3CCCC[C@@H]3[C@@H](C)[C@H]2c2cn(Cc3ccccc3)c3ccccc23)cc1	-4	-2	4	.	-3	63*
COc1ccc(Cl)cc1NC(=O)CSc1nc(Nc2ccccc2)nc(N2CCOCC2)n1	31*	-9	0	.	0	47
CC(C)C(=O)Nc1nnc(S(=O)(=O)N2CCCc3ccccc32)s1	-6	-2	-2	-5	4	-11
COc1ccc(CC(=O)Nc2nc(-c3cc(OC)ccc3OC)cs2)cc1	8	2	-22*	9	.	-12
COc1ccc(C#Cc2ccc([C@@H]3[C@@H](CO)N4CCCCN(Cc5ccccc5F)C[C@H]34)cc2)cc1	.	-34	-60	-39	-2	.
C[C@@H]1CCCCO[C@@H](CN(C)C(=O)c2ccccc2)[C@H](C)CN([C@H](C)CO)C(=O)c2cc(NS(=O)(=O)c3ccc(F)cc3)ccc2O1	.	22*	-3	19	0	-28[16.7 µM]
O=C(Nc1ccc2c(c1)OCCO2)c1ccc(S(=O)(=O)N2CCCCC2)cc1	1	.	-32*	-1	-4	15
O=C(CC(F)(F)F)N1C[C@@H]2[C@H](c3ccccc31)[C@@H](CO)N2C(=O)c1cccnc1	.	23*	2	10	-4	.
COc1ccc(Nc2nc(N)c([N+](=O)[O-])c(N3CCN(C)CC3)n2)cc1	7	-2	-6	.	.	-5
SMILES	FN deposition inh	DENV2 CPE rescue	Ecoli rRNA inh	PGC1a acetyl inh	PglD inh	HIV Env fusion
COc1ccccc1CCNC(=O)CCSc1nc(-c2ccco2)cc(C(F)(F)F)n1	.	.	.	-1	.	.
C[C@H]1COCn2nncc2CC[C@@H](Cc2ccccc2)C(=O)N1	-1	.	1	.	.	.
C[C@@H]1CCCCO[C@@H](CN(C)Cc2ccc3c(c2)OCO3)[C@@H](C)CN([C@H](C)CO)C(=O)c2cc(NC(=O)Nc3ccccc3)ccc2O1	-5	-3	2	12	2	-17[16.7 µM]
O=C(C[C@H]1C/C=C\C[C@@H](Cc2ccc(F)cc2)C(=O)O[C@H](c2ccccc2)CNC1=O)NCCO	13	-4	5	.	2	12
O=C1CCC(=O)N(O)CCCCCNC(=O)CCC(=O)N(O)CCCCNC(=O)CCC(=O)N(O)CCCCCN1	.	87*	.	6	-2	.
O=C(NC(c1ccccc1)c1ccc2ccccc2n1)C1CCN(CCOc2ccc(Cl)cc2Cl)CC1 (centres undefined)	10	-4	-49	.	8	50
C[C@H]1CN([C@@H](C)CO)C(=O)c2cccc(NC(=O)c3ccc(-c4nccs4)cc3)c2O[C@@H]1CN(C)Cc1ccc(-c2ccccc2)cc1	.	75*	3	0	0	26[16.7 µM]
CC1CCN(c2c(NCC3CCC(C(=O)NCc4ccc(F)cc4)CC3)c(=O)c2=O)CC1 (centres undefined)	9	2	5	2	-5	4
Cc1ccc(S(=O)(=O)N(C)C[C@H]2Oc3ccc(N(C)C)cc3C(=O)N([C@H](C)CO)C[C@@H]2C)cc1	.	17	-2	2	-2	.
CCCN1C[C@H](C)[C@H](OC)CN(C)C(=O)c2cc(NS(C)(=O)=O)ccc2OC[C@H]1C	2	.	0	1	2	4[16.7 µM]
CC12CCC3c4ccc(OCCCO)c([N+](=O)[O-])c4CCC3C1CCC2=O (centres undefined)	16	43*	-53	.	.	-1
C/C=C/c1ccc([C@@H]2[C@H](CO)N(C(C)=O)C23CN(C(=O)c2ccncc2)C3)cc1	.	-9	3	14	.	.
CCC(=O)N1CCC2(CC1)CN(Cc1ccc3c(c1)OCO3)[C@H](CO)c1c2c2ccc(OC)cc2n1C	.	19	-7	-2	.	.
